# According to ChEMBL document CHEMBL1667749, “Design & synthesis of N'-[substituted] pyridine-4-carbohydrazides as potential anticonvulsant agents” (Eur J Med Chem, 2011):
# Activity calls are given as the source filed them. The calls are words filed in the database; no cut-off is given here.
# Tests used:
# Rattus norvegicus [1] = experiment: Acute toxicity in Sprague-Dawley rat assessed as motor impairment at 100 mg/kg, ip after 4 hrs; assay type: organism-based; parameters: dose 100 mg/kg, route intraperitoneal; conditions: in vivo
# How it was run: (§1)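 Male albino Sprague Dawley rats, two per dose, given test compound i.p. as a suspension in 0.5% methyl cellulose. Behaviour was closely observed and recorded over 4 h to detect acute motor impairment. Values are scored as animals toxic over animals tested at each time point.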
# Rattus norvegicus [2] = experiment: Acute toxicity in Sprague-Dawley rat assessed as motor impairment at 100 mg/kg, ip after 2 hrs; assay type: organism-based; parameters: dose 100 mg/kg, route intraperitoneal; conditions: in vivo; how it was run: as §1
# Rattus norvegicus [3] = experiment: Acute toxicity in Sprague-Dawley rat assessed as motor impairment at 100 mg/kg, ip after 1 hr; assay type: organism-based; parameters: dose 100 mg/kg, route intraperitoneal; conditions: in vivo; how it was run: as §1
# Rattus norvegicus [4] = experiment: Acute toxicity in Sprague-Dawley rat assessed as motor impairment at 100 mg/kg, ip after 0.5 hrs; assay type: organism-based; parameters: dose 100 mg/kg, route intraperitoneal; conditions: in vivo; how it was run: as §1
# Rattus norvegicus [5] = experiment: Acute toxicity in Sprague-Dawley rat assessed as motor impairment at 100 mg/kg, ip after 0.25 hrs; assay type: organism-based; parameters: dose 100 mg/kg, route intraperitoneal; conditions: in vivo; how it was run: as §1
# Mus musculus [6] = organism: Mus musculus; experiment: Protective index, ratio of TD50 for albino CF-1 mouse to ED50 for albino CF-1 mouse assessed as protection against 6 Hz psychomotor seizure; assay type: functional
# How it was run: (§2)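 Protection index = TD50 (rotorod, mice, i.p.) divided by ED50 from MES or 6 Hz test, each at its time of peak effect.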
# Mus musculus [7] = organism: Mus musculus; experiment: Protective index, ratio of TD50 for albino CF-1 mouse to ED50 for albino CF-1 mouse assessed as protection against maximal electroshock-induced seizures; assay type: functional; how it was run: as §2
# Mus musculus [8] = experiment: Anticonvulsant activity in ip dosed albino CF-1 mouse assessed as protection against 6 Hz psychomotor seizure after 0.25 hrs by minimal clonic seizure test; assay type: functional; conditions: albino CF-1, ip
# How it was run: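 Quantitative 6 Hz test in male CF-1 mice dosed i.p.; 32 mA for 3 s via corneal electrodes at time of peak effect; ED50 with 95% confidence interval, slope and standard error reported.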
# [9] = Neurotoxicity in ip dosed albino CF-1 mouse assessed as motor impairment after 8 hrs by rotarod test; assay type: toxicity, organism-based; conditions: in vivo, read-out: ID50
# Mus musculus [10] = experiment: Anticonvulsant activity in ipp dosed albino CF-1 mouse assessed as protection against subcutaneous metrazol-induced seizures after 1 hr; assay type: functional; conditions: albino CF-1, sc
# Mus musculus [11] = experiment: Anticonvulsant activity in ip dosed albino CF-1 mouse assessed as protection against maximal electroshock-induced seizures after 1 hr; assay type: functional; conditions: albino CF-1, ip
# Mus musculus [12] = experiment: Anticonvulsant activity in albino CF-1 mouse assessed as protection against 6 Hz psychomotor seizure at 100 mg/kg, ip after 4 hrs by minimal clonic seizure test; assay type: functional, organism-based; parameters: dose 100 mg/kg
# How it was run: (§3)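 Male CF-1 mice (18–25 g), i.p. 100 mg/kg in 0.5% methyl cellulose suspension; 6 Hz corneal stimulation, 32 mA for 3 s, four mice per time point. Protected if no minimal clonic phase with stereotyped automatistic behaviour.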
# Mus musculus [13] = experiment: Anticonvulsant activity in albino CF-1 mouse assessed as protection against 6 Hz psychomotor seizure at 100 mg/kg, ip after 2 hrs by minimal clonic seizure test; assay type: functional; how it was run: as §3
# Mus musculus [14] = experiment: Anticonvulsant activity in albino CF-1 mouse assessed as protection against 6 Hz psychomotor seizure at 100 mg/kg, ip after 1 hr by minimal clonic seizure test; assay type: functional; conditions: route intraperitoneal; how it was run: as §3
# Mus musculus [15] = experiment: Anticonvulsant activity in albino CF-1 mouse assessed as protection against 6 Hz psychomotor seizure at 100 mg/kg, ip after 0.5 hrs by minimal clonic seizure test; assay type: functional; how it was run: as §3
# Mus musculus [16] = experiment: Anticonvulsant activity in albino CF-1 mouse assessed as protection against 6 Hz psychomotor seizure at 100 mg/kg, ip after 0.25 hrs by minimal clonic seizure test; assay type: functional; conditions: route intraperitoneal; how it was run: as §3
# Mus musculus [17] = experiment: Anticonvulsant activity in albino CF-1 mouse assessed as protection against maximal electroshock-induced seizures at 300 mg/kg, ip after 0.5 hrs; assay type: functional, organism-based; parameters: dose 300 mg/kg
# How it was run: (§4)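 Male CF-1 mice (18–25 g), i.p. in 0.5% methyl cellulose at 30, 100 and 300 mg/kg; MES: 60 Hz, 50 mA, 0.2 s through tetracaine-primed corneal electrodes; protection = abolished hind limb tonic extension. Value given as minimum dose active in half or more of mice.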
# Mus musculus [18] = experiment: Anticonvulsant activity in ip dosed albino CF-1 mouse assessed as dose required to protect against maximal electroshock-induced seizures after 2 hrs; assay type: functional; how it was run: as §4
# Mus musculus [19] = experiment: Anticonvulsant activity in ip dosed albino CF-1 mouse assessed as dose required to protect against maximal electroshock-induced seizures after 4 hrs; assay type: functional; how it was run: as §4
# Mus musculus [20] = experiment: Anticonvulsant activity in albino CF-1 mouse assessed as protection against subcutaneous metrazol-induced seizures at 300 mg/kg, ip after 0.5 hrs; assay type: functional, organism-based; parameters: dose 300 mg/kg
# How it was run: (§5)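 Male CF-1 mice, i.p. at 30, 100, 300 mg/kg in 0.5% methyl cellulose; metrazol dose convulsing 97% of animals injected s.c. in midline neck fold, mice isolated and watched 30 min; protected if no 3–5 s clonic spasm episode of limbs, jaws or vibrissae.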
# Mus musculus [21] = experiment: Anticonvulsant activity in albino CF-1 mouse assessed as protection against subcutaneous metrazol-induced seizures at 300 mg/kg, ip after 4 hrs; assay type: functional, organism-based; parameters: dose 300 mg/kg; how it was run: as §5
# Mus musculus [22] = experiment: Neurotoxicity in albino CF-1 mouse assessed as motor impairment at 300 mg/kg, ip after 0.5 hrs by rotarod test; assay type: toxicity, organism-based; parameters: dose 300 mg/kg, route intraperitoneal; conditions: in vivo
# How it was run: (§6)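 Minimal motor impairment in male CF-1 mice by rotorod after i.p. dosing; toxic if animal falls off rotating rod 3 times within 1 min. Screen doses 30, 100, 300 mg/kg; quantitative TD50 (95% confidence interval) determined at time of peak effect.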
# Mus musculus [23] = experiment: Neurotoxicity in albino CF-1 mouse assessed as motor impairment at 300 mg/kg, ip after 4 hrs by rotarod test; assay type: toxicity, organism-based; parameters: dose 300 mg/kg, route intraperitoneal; conditions: in vivo; how it was run: as §6
# Rattus norvegicus [24] = experiment: Anticonvulsant activity in Sprague-Dawley rat assessed as protection against maximal electroshock-induced seizures at 30 mg/kg, po after 0.25 hrs; assay type: functional, organism-based; parameters: dose 30 mg/kg
# How it was run: (§7)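 Male Sprague Dawley rats (100–150 g; 115–150 g in text), compound suspended in 0.5% methyl cellulose, given orally; MES challenge: 60 Hz alternating current, 150 mA, 0.2 s via corneal electrodes primed with 0.5% tetracaine HCl electrolyte. Protection = abolition of hind limb tonic extension; four rats per time point, scored as number protected.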
# Rattus norvegicus [25] = experiment: Anticonvulsant activity in Sprague-Dawley rat assessed as protection against maximal electroshock-induced seizures at 30 mg/kg, po after 0.5 hrs; assay type: functional, organism-based; parameters: dose 30 mg/kg; how it was run: as §7
# Rattus norvegicus [26] = experiment: Anticonvulsant activity in Sprague-Dawley rat assessed as protection against maximal electroshock-induced seizures at 30 mg/kg, po after 1 hr; assay type: functional, organism-based; parameters: dose 30 mg/kg; how it was run: as §7
# Rattus norvegicus [27] = experiment: Anticonvulsant activity in Sprague-Dawley rat assessed as protection against maximal electroshock-induced seizures at 30 mg/kg, po after 4 hrs; assay type: functional, organism-based; parameters: dose 30 mg/kg; how it was run: as §7
# Rattus norvegicus [28] = experiment: Neurotoxicity in Sprague-Dawley rat assessed as motor impairment at 30 mg/kg, po after 0.25 hrs by rotarod test; assay type: toxicity, organism-based; parameters: dose 30 mg/kg, route oral; conditions: in vivo
# Rattus norvegicus [29] = experiment: Neurotoxicity in Sprague-Dawley rat assessed as motor impairment at 30 mg/kg, po after 0.5 hrs by rotarod test; assay type: toxicity, organism-based; parameters: dose 30 mg/kg, route oral; conditions: in vivo
# Rattus norvegicus [30] = experiment: Neurotoxicity in Sprague-Dawley rat assessed as motor impairment at 30 mg/kg, po after 1 hr by rotarod test; assay type: toxicity, organism-based; parameters: dose 30 mg/kg, route oral; conditions: in vivo
# Rattus norvegicus [31] = experiment: Neurotoxicity in Sprague-Dawley rat assessed as motor impairment at 30 mg/kg, po after 2 hrs by rotarod test; assay type: toxicity, organism-based; parameters: dose 30 mg/kg, route oral; conditions: in vivo
# Rattus norvegicus [32] = experiment: Neurotoxicity in Sprague-Dawley rat assessed as motor impairment at 30 mg/kg, po after 4 hrs by rotarod test; assay type: toxicity, organism-based; parameters: dose 30 mg/kg, route oral; conditions: in vivo
# Rattus norvegicus [33] = experiment: Anticonvulsant activity in Sprague-Dawley rat assessed as protection against maximal electroshock-induced seizures at 30 mg/kg, po after 2 hrs; assay type: functional; how it was run: as §7
# Rattus norvegicus [34] = experiment: Anticonvulsant activity in Sprague-Dawley rat assessed as protection against pilocarpine-induced status epilepticus at 200 mg/kg, ip; assay type: functional, organism-based; parameters: dose 200 mg/kg
# How it was run: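 Male albino Sprague Dawley rats (150–180 g) dosed i.p., then challenged with pilocarpine; qualitative screen scored as protection or no protection, seizure severity graded on the Racine scale; N/F and deaths recorded, time taken post first Stage III seizure.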
# Rattus norvegicus [35] = experiment: Toxicity in Sprague-Dawley rat assessed as change in body weight at 200 mg/kg, ip measured after 24 hrs of clonus of one of the fore limbs seizure stage in protected rat; assay type: organism-based; parameters: dose 200 mg/kg, route intraperitoneal; conditions: in vivo
# How it was run: (§8)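 Male Sprague Dawley rats (150–180 g) dosed i.p. then challenged with pilocarpine; body weight change measured 24 h after first Stage III seizure, split by protected and non-protected rats, given ± S.E.M.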
# Rattus norvegicus [36] = experiment: Toxicity in Sprague-Dawley rat assessed as change in body weight at 200 mg/kg, ip measured after 24 hrs of clonus of one of the fore limbs seizure stage in non-protected rat; assay type: organism-based; parameters: dose 200 mg/kg, route intraperitoneal; conditions: in vivo; how it was run: as §8
# [37] = Octanol-phosphate buffer partition coefficient, log P of the compound at 5 mg, after 24 hrs by UV spectroscopic analysis; assay type: physicochemical
# How it was run: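 5 mg compound added to 10 mL octanol plus 10 mL phosphate buffer in stoppered tube, mechanically shaken 24 h at room temperature, then left in separating funnel 6 h to equilibrate.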
# Rattus norvegicus [38] = experiment: Acute toxicity in Sprague-Dawley rat assessed as motor impairment at 300 mg/kg, ip after 0.25 hrs; assay type: organism-based; parameters: dose 300 mg/kg, route intraperitoneal; conditions: in vivo; how it was run: as §1
# Rattus norvegicus [39] = experiment: Acute toxicity in Sprague-Dawley rat assessed as motor impairment at 300 mg/kg, ip after 0.5 hrs; assay type: organism-based; parameters: dose 300 mg/kg, route intraperitoneal; conditions: in vivo; how it was run: as §1
# Rattus norvegicus [40] = experiment: Acute toxicity in Sprague-Dawley rat assessed as motor impairment at 300 mg/kg, ip after 1 hr; assay type: organism-based; parameters: dose 300 mg/kg, route intraperitoneal; conditions: in vivo; how it was run: as §1
compound,measurement,setting,value
O=C(N/N=C\c1ccc(Oc2ccc(F)cc2)cc1)c1ccncc1,Activity,Rattus norvegicus [1],Non-toxic
same,Activity,Rattus norvegicus [2],Non-toxic
same,Activity,Rattus norvegicus [3],Non-toxic
same,Activity,Rattus norvegicus [4],Non-toxic
same,Activity,Rattus norvegicus [5],Non-toxic
same,PI,Mus musculus [6],6.44
same,PI,Mus musculus [7],2.67
same,ED50,Mus musculus [8],53.3 mg/kg
same,TD50 at 8 h,[9],344 mg/kg
same,ED50,Mus musculus [10],> 250 mg/kg
same,ED50,Mus musculus [11],128 mg/kg
same,Activity,Mus musculus [12],inactive
same,Activity,Mus musculus [13],inactive
same,Activity,Mus musculus [14],50%
same,Activity,Mus musculus [15],Active
same,Activity,Mus musculus [16],75%
same,Activity,Mus musculus [17],inactive
same,Activity,Mus musculus [18],100 mg/kg
same,Activity,Mus musculus [19],300 mg/kg
same,Activity,Mus musculus [20],inactive
same,Activity,Mus musculus [21],inactive
same,Activity,Mus musculus [22],Non-toxic
same,Activity,Mus musculus [23],Non-toxic
same,Activity,Rattus norvegicus [24],inactive
same,Activity,Rattus norvegicus [25],inactive
same,Activity,Rattus norvegicus [26],inactive
same,Activity,Rattus norvegicus [27],inactive
same,Activity,Rattus norvegicus [28],Non-toxic
same,Activity,Rattus norvegicus [29],Non-toxic
same,Activity,Rattus norvegicus [30],Non-toxic
same,Activity,Rattus norvegicus [31],Non-toxic
same,Activity,Rattus norvegicus [32],Non-toxic
same,Activity,Rattus norvegicus [33],25%
same,Activity,Rattus norvegicus [34],inactive
same,Activity,Rattus norvegicus [35],Non-toxic
same,Activity,Rattus norvegicus [36],24.2 g
same,logP at 24 h,[37],3.5
same,Activity,Rattus norvegicus [38],Toxic
same,Activity,Rattus norvegicus [39],Toxic
same,Activity,Rattus norvegicus [40],Toxic
